Bioassay records as filed in PubChem BioAssay.
An excerpt weighted towards active compounds, which were near 4% of everything screened.
KCC2 mod: KCC2 cotransporter modulators, thallium flux, primary screen, cell-based, HEK293 KCC2, FluoZin-2 fluorescence, MLSMR. AID 1456, 2008. KCC2 cells, thallium flux FluoZin-2 fluorescence. B-score of Tl+ flux slope (higher = more flux/activation; lower = inhibition) at 10 µM. 190,000 tested, 2.2% active. Solute carrier family 12 member 5 (Homo sapiens), Q9H2X9;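 active = thallium flux slope and its plate-corrected score both differing from the plate sample mean at a set confidence after two filtering rounds, in either direction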;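 also: slope of fluorescence scaled to starting intensity during 10 to 20 s after thallium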
Target sequence (Q9H2X9 whole entry, looked up): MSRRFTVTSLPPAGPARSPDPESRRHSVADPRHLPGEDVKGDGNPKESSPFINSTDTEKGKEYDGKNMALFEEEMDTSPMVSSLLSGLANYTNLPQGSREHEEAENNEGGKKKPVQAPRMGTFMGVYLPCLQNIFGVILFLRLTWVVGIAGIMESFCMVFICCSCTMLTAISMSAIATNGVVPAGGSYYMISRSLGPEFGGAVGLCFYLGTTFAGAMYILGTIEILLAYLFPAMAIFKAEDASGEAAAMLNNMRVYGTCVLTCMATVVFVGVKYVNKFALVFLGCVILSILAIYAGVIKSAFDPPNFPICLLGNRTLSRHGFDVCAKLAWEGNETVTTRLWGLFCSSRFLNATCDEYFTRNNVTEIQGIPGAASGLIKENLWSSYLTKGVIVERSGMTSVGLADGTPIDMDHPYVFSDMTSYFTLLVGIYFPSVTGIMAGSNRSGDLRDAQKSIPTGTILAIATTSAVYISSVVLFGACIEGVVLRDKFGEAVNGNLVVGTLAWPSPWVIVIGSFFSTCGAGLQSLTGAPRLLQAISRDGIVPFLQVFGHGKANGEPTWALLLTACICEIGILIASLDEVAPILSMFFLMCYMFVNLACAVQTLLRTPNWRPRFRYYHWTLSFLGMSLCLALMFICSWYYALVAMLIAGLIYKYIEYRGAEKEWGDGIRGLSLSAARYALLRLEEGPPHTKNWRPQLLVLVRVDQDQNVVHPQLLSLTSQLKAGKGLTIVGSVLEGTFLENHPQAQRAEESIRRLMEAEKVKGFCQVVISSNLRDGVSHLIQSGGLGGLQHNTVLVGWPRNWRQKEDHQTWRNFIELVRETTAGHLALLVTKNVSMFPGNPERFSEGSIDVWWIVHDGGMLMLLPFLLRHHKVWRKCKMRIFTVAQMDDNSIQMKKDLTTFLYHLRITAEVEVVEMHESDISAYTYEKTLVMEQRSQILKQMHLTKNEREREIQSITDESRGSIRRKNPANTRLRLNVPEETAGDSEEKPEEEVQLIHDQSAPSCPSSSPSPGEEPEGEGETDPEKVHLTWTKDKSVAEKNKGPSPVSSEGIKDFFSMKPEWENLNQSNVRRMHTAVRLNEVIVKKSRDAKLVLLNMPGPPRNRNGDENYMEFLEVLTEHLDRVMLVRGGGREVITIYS
bCat nuc transl: modulators of beta-catenin nuclear translocation, primary screen, imaging, HeLa cells, immunofluorescence, high-content. nuclear translocation activity, % at 5 µM. 190,000 tested, 0.3% active. AID 1665, 2009;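 active = nuclear translocation activity above 50% at 5 µM, with a well cell count of 50 or more; inconclusive = wells under 50 cells across six images, flagged as toxic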;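 also: per-cell ratio of nuclear to cytoplasmic median beta-catenin stain intensity; plate controls were DMSO negative control for no effect and GSK-3 inhibitor IX positive control for full effect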
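Technique: fluorescence imaging of beta-catenin antibody stain plus DAPI / Material: human HeLa cell line / Incubation: compound treatment 24 h, 37°C, 5% CO2 / Read-out basis: % activation of per-cell nuclear versus cytoplasmic median beta-catenin signal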
Pf gametocyte: late stage P. falciparum gametocyte viability inhibitors, primary screen, ATP luminescence, HTS | 150,000 tested, 0.065% active | P. falciparum stage V gametocytes, 24 h | inhibition, % at 10.9 µM;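 active = inhibition above the mean plus 3 SD of compounds within the control limits, set per campaign, cut at about 38% in these data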;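 also: 0% = DMSO wells and 100% = medium only without gametocytes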
WT yeast gro inh: growth inhibition of WT strain, primary screen, mitochondrial fusion inhibitor project, WT and mutant strains, chemical genetic; mitochondrial fusion phenotypic screen; inhibition, % at 10 µM; 190,000 tested, 2.1% active; in the data active = inhibition above about 58%; tested in S. cerevisiae
MT stabilizer: microtubule stabilizers in HeLa cells, primary screen, imaging, high-content imaging. 200,000 tested, 0.83% active. % tubulin-high responders, % at 10 µM. AID 2205, 2009. HeLa tubulin immunostaining HCS, 24 h; share of cells brighter than vehicle mean+2SD;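 active = plate Z-score above 3 for both tubulin-high and condensed-nucleus cell shares, with cell loss under 80%, at 10 µM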;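 also: anti alpha tubulin signal scored within the nucleus-defined area of each cell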
KCC2 sec1: KCC2 modulators in sodium-free buffer, confirmation, cell-based, HEK293 KCC2, thallium flux, secondary assay; normalised thallium flux (F/F0 slope) at 10 µM; FluoZin2 fluorescence; stronger effect = higher value; shares compounds with KCC2 mod; 3,700 tested, 15% active;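 active = thallium flux slope above the same plate's solvent-only control mean plus 3 SD; inconclusive = the two replicate wells disagree; inactive = no significant difference from solvent-only control wells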
KCC2 bumet counter: thallium flux persisting under bumetanide in KCC2 cells, confirmation, counter-screen for KCC2 modulator project, cell-based, HEK293 KCC2, FluoZin2, secondary assay 3; shares compounds with KCC2 mod; HEK293-KCC2 + bumetanide/ouabain; stronger effect = higher value; normalized thallium flux at 10 µM; 3,700 tested, 49% active; AID 1714, 2009;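 active = thallium entry rate above the same plate's blocked-transporter control wells by more than 3 SD; inconclusive = the two repeat wells disagree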;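 also: raw slope of fluorescence over initial fluorescence between 10 and 20 s after thallium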
KCC2 sec2: KCC2 modulators without ouabain present, confirmation, cell-based, HEK293 KCC2, thallium flux, FluoZin2, secondary assay 2 | normalized thallium flux at 10 µM | thallium flux FluoZin2 fluorescence; actives lie on both sides; F/F0 rise rate, 10–20 s post-thallium | AID 1715, 2009 | 3,700 tested, 23% active | shares compounds with KCC2 mod;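 active = thallium flux slope more than 3 SD above or below the plate's solvent-only control mean, mostly below; inconclusive = the two repeat wells disagreed; inactive = no significant shift from solvent-only controls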;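 also: raw slope with 0.1% DMSO as baseline and bumetanide as block control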
HEK293 Tl flux: thallium flux modulation in parental HEK cells, confirmation, counter-screen for KCC2 modulator project, cell-based, counterscreen 1; shares compounds with KCC2 mod; HEK293 parental cells, thallium flux FluoZin2, ouabain; baseline-ratio fluorescence slope, 10–20 s after thallium; thallium flux rate (normalised fluorescence) at 10 µM; 3,700 tested, 46% active; AID 1716, 2009;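 active = thallium flux rate significantly above the same plate's solvent-only control wells, beyond their mean plus 3 SD; inconclusive = the two replicate wells gave conflicting results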
KCC2 retest ouab: KCC2 inhibitors and activators, ouabain retest, confirmation, HEK-KCC2 cells; shares compounds with KCC2 mod; HEK293-KCC2, thallium flux FluoZin2 fluorescence; bidirectional: low = inhibitor, high = activator; raw Tl+ flux slope (below DMSO = inhibition, above = activation) at 10 µM; 3,700 tested, 48% active;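 active = thallium flux slope beyond 3 SD from same-plate DMSO control mean in most replicates, usually higher, sometimes lower; inconclusive = repeat tests gave conflicting results; inactive = no significant difference from controls in most replicates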;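 also: slope of initial-normalized fluorescence between seconds 10 and 20 after thallium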
HEK293 Tl flux2: native HEK Tl+ uptake effects, second counter-screen – HEK cells, counterscreen 2, counter-screen for KCC2 modulator project, confirmation. 3,700 tested, 33% active. thallium flux slope at 10 µM. HEK293 parental, thallium flux FluoZin-2 fluorescence slope. AID 1718, 2009. shares compounds with KCC2 mod;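 active = thallium flux slope above the same plate's solvent-control mean plus 3 SD in both duplicate wells; inconclusive = duplicate wells that disagreed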;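 also: run without ouabain in cells lacking the KCC2 cotransporter; slope of fluorescence scaled to its starting value between 10 and 20 s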
Numbers without * were called inactive.

Results for CCSc1nc2c(sc3ccccc32)c(=O)n1C(C)C ?
KCC2 mod: 24*; Pf gametocyte: 6; WT yeast gro inh: 58; MT stabilizer: 3; KCC2 sec1: 0.038*; KCC2 bumet counter: 0.12*; KCC2 sec2: 0.042*; HEK293 Tl flux: 0.055*; KCC2 retest ouab: 0.054*; HEK293 Tl flux2: 0.021*

Results for Cn1c(=O)[nH]c(=O)c2c1nc([N+](=O)[O-])n2Cc1ccccc1 ?
KCC2 mod: 0.29; bCat nuc transl: -1; Pf gametocyte: 4

How did COc1ccccc1NS(=O)(=O)c1cccc2cccnc12 do in these assays?
KCC2 mod: 2.7*; bCat nuc transl: 2; WT yeast gro inh: -4; MT stabilizer: 4; KCC2 sec1: 0.0093; KCC2 bumet counter: 0.014*; KCC2 sec2: 0.035; HEK293 Tl flux: inconclusive; KCC2 retest ouab: 0.023; HEK293 Tl flux2: inconclusive

Results for Cc1nc(C(=O)NNC(=O)c2ccccc2Cl)c(C(F)(F)F)o1 ?
KCC2 mod: 5.6*; bCat nuc transl: -4; Pf gametocyte: 7; KCC2 sec1: 0.0072; KCC2 bumet counter: 0.007*; KCC2 sec2: 0.03; HEK293 Tl flux: 0.0095*; KCC2 retest ouab: inconclusive; HEK293 Tl flux2: inconclusive

What do the screens show for `C/C(=N\Nc1ccc([N+](=O)[O-])cc1)c1ccc(O)cc1`?
KCC2 mod: -0.57; bCat nuc transl: 0; Pf gametocyte: -16; WT yeast gro inh: 17; MT stabilizer: 2

Results for O=C(Nc1cc(S(=O)(=O)N2CCCCC2)ccc1O)c1ccccc1NS(=O)(=O)c1ccc(F)cc1 ?
KCC2 mod: -0.086; bCat nuc transl: 0; Pf gametocyte: 8; WT yeast gro inh: -4; MT stabilizer: 4

How did Cc1nn(-c2ccccc2)c2nc(C(Cl)(Cl)Cl)[nH]c(=O)c12 do in these assays?
KCC2 mod: 91*; bCat nuc transl: 1; Pf gametocyte: -24; KCC2 sec1: 0.0064; KCC2 bumet counter: 0.071*; KCC2 sec2: inconclusive; HEK293 Tl flux: 0.064*; KCC2 retest ouab: 0.065*; HEK293 Tl flux2: 0.05*

What do the screens show for `O=C1CCN(S(=O)(=O)c2ccc(Cl)cc2)CCN1`?
KCC2 mod: 0.012; bCat nuc transl: 1; Pf gametocyte: -8

How did COc1cccc(-c2nnc3sc(-c4ccccc4)nn23)c1 do in these assays?
KCC2 mod: -1.4; bCat nuc transl: -9; Pf gametocyte: 10; WT yeast gro inh: 3; MT stabilizer: 5

Results for C=CCn1c(Cc2cccs2)nnc1SCC(=O)c1ccc(F)cc1 ?
KCC2 mod: -4.1*; bCat nuc transl: -1; Pf gametocyte: 2; WT yeast gro inh: -3; MT stabilizer: 5; KCC2 sec1: 0.0068; KCC2 bumet counter: 0.0042; KCC2 sec2: 0.026; HEK293 Tl flux: 0.0056; KCC2 retest ouab: 0.015*; HEK293 Tl flux2: 0.0088

Results for CCn1c(=O)cc(OCC(=O)N2CCN(c3cccc(C(F)(F)F)c3)CC2)c2ccccc21 ?
KCC2 mod: -1.7; bCat nuc transl: 5; Pf gametocyte: 2; WT yeast gro inh: 0; MT stabilizer: 9; KCC2 sec1: 0.0079; KCC2 bumet counter: 0.0058; KCC2 sec2: 0.028; HEK293 Tl flux: 0.0065; KCC2 retest ouab: inconclusive; HEK293 Tl flux2: 0.01

How did O=C(N/N=C/c1cc(Br)cc(Br)c1O)c1ccncc1 do in these assays?
KCC2 mod: -4.5*; bCat nuc transl: -1; Pf gametocyte: -12; WT yeast gro inh: -20; MT stabilizer: 2; KCC2 sec1: 0.0056; KCC2 bumet counter: 0.00055*; KCC2 sec2: 0.017*; HEK293 Tl flux: 0.0028*; KCC2 retest ouab: 0.0078*; HEK293 Tl flux2: 0.0046*

Results for CCOC(=O)C1=C(CC)Nc2ccccc2N/C1=N\S(=O)(=O)c1cc(Br)ccc1Br ?
KCC2 mod: -4*; Pf gametocyte: 20; WT yeast gro inh: 32; MT stabilizer: 5; KCC2 sec1: 0.0055; KCC2 bumet counter: inconclusive; KCC2 sec2: 0.024*; HEK293 Tl flux: 0.0063*; KCC2 retest ouab: 0.015*; HEK293 Tl flux2: inconclusive

How did O=C(O)c1ccccc1-c1nc(-c2ccccc2)c(-c2ccccc2)[nH]1 do in these assays?
KCC2 mod: -1.9; bCat nuc transl: -5; Pf gametocyte: 4; WT yeast gro inh: 2; MT stabilizer: 2

How did COCc1cc(N2CCCC2)nc(-c2ccccc2)n1 do in these assays?
KCC2 mod: -3.5*; bCat nuc transl: -2; Pf gametocyte: 14; WT yeast gro inh: -11; MT stabilizer: 3; KCC2 sec1: 0.0066; KCC2 bumet counter: 0.0042; KCC2 sec2: 0.028; HEK293 Tl flux: 0.0067; KCC2 retest ouab: 0.018; HEK293 Tl flux2: 0.0096

How did CCn1c(O)c(N=N)c2ccccc21 do in these assays?
KCC2 mod: 0.29; bCat nuc transl: -2; Pf gametocyte: -20; WT yeast gro inh: -9; MT stabilizer: 2

How did CCc1ccc(S(=O)(=O)Nc2cc(SCC(=O)O)c(O)c3ccccc23)cc1 do in these assays?
KCC2 mod: -1.4; bCat nuc transl: 1; Pf gametocyte: -7; WT yeast gro inh: 0; MT stabilizer: 3

What do the screens show for `COc1ccc(CN(C(=O)c2cc3ccccc3oc2=O)C2CCCC2)cc1`?
KCC2 mod: -5.1*; bCat nuc transl: -3; WT yeast gro inh: 5; MT stabilizer: 5; KCC2 sec1: 0.0077; KCC2 bumet counter: 0.0043; KCC2 sec2: 0.031; HEK293 Tl flux: inconclusive; KCC2 retest ouab: inconclusive; HEK293 Tl flux2: 0.011
